Consider 8 compounds from publication PMC4635625 (Neuropharmacology, 2015).

Each structure is given as a SMILES string. Where a name gives a salt, the structure may show the parent alone. Read-outs that look alike come from different tables or passages of the source.

The target in assay [1] is α6β2‡ nAChR, TrpB (α6:W149) = 6-F1Trp (Rattus norvegicus, UniProt P12390+P43143, L273S/L280S/L348M/R364A/R365A/R367A/W179X). The experiment in a line: TEVC dose-response, nonsense suppression, 6-F1Trp at TrpB. To be noted: TrpB = 6-F1Trp; 10:1 α6β2‡. Format: cell-based.
The target of assay [2] is α6β2‡ nAChR, TrpB (α6:W149) = 5-F1Trp (Rattus norvegicus, UniProt P12390+P43143, L273S/L280S/L348M/R364A/R365A/R367A/W179X). Kind of assay: TEVC dose-response, nonsense suppression, 5-F1Trp at TrpB. Type of assay: cell-based.
Assay [3] deals with α6β2‡ nAChR, TrpB (α6:W149) = Trp (Rattus norvegicus, UniProt P12390+P43143, L273S/L280S/L348M/R364A/R365A/R367A). The experiment in a line: TEVC dose-response, nonsense suppression series, Trp at TrpB. Type of assay: cell-based.
Chain of α6β2‡ nAChR, TrpB (α6:W149) = Trp (P43143 31-493 L280S): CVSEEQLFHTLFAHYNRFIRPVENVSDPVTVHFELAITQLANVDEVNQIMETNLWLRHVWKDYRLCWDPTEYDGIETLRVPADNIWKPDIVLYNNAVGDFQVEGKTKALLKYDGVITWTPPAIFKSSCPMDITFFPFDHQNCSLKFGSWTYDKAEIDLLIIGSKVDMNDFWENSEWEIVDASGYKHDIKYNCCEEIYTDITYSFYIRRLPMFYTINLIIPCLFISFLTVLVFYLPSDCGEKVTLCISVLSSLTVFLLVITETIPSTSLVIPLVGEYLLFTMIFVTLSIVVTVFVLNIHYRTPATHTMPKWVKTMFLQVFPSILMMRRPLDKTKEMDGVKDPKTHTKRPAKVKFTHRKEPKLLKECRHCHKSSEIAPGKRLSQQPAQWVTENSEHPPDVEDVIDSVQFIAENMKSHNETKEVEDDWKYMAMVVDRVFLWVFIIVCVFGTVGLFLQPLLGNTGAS
Chain of α6β2‡ nAChR, TrpB (α6:W149) = Trp (P12390 25-500 L273S/L348M/R364A/R365A/R367A): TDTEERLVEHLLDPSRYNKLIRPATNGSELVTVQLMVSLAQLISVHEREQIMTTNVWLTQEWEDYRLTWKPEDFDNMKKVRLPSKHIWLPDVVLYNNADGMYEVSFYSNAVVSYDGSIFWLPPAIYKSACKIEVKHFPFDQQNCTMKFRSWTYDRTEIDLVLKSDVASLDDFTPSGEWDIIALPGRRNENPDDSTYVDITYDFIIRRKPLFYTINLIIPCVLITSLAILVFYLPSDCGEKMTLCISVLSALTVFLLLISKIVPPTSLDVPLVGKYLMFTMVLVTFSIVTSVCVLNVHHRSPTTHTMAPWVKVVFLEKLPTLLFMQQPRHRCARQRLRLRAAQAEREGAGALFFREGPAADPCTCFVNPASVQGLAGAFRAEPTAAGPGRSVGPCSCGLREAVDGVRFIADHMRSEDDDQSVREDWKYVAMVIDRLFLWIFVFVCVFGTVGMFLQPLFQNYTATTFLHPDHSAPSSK
Assay [4] addresses α6L9′Sβ2L9′SLFM/AAQA (α6β2‡) nAChR (Rattus norvegicus, UniProt P12390+P43143, L273S/L280S/L348M/R364A/R365A/R367A). The experiment in a line: cell-based. Format: cell-based.
The target in assay [5] is α6β2‡ nAChR, TrpB (α6:W149) = 5,7-F2Trp (Rattus norvegicus, UniProt P12390+P43143, L273S/L280S/L348M/R364A/R365A/R367A/W179X). Kind of assay: TEVC dose-response, nonsense suppression, F2Trp at TrpB. Type of assay: cell-based.
Assay [6] concerns muscle-type nAChR. The note with it: ref Beene et al., 2002; cited from earlier work.
Assay [7] has as its system α4β2 nAChR. To be noted: ref Dougherty and Van Arnam, 2014; cited from earlier work.
Assay [8] deals with α6β2‡ nAChR, TrpB (α6:W149) = 5-Br-Trp (Rattus norvegicus, UniProt P12390+P43143, L273S/L280S/L348M/R364A/R365A/R367A/W179X). Kind of assay: TEVC dose-response, nonsense suppression, BrTrp at TrpB. Type of assay: cell-based.
Assay [9] concerns the target α6β2‡ nAChR, TrpB (α6:W149) = 5-CNTrp (Rattus norvegicus, UniProt P12390+P43143, L273S/L280S/L348M/R364A/R365A/R367A/W179X). Kind of assay: TEVC dose-response, nonsense suppression, CNTrp at TrpB. Type of assay: cell-based. The note with it: 10:1 α6β2‡.
In assay [10] the target is TrpB (α6:W149) in α6β2‡ nAChR (Rattus norvegicus, UniProt P12390+P43143, L273S/L280S/L348M/R364A/R365A/R367A). Kind of assay: Fluorination plot. Type of assay: cell-based. To be noted: for cation-π interaction with the indole side chain of TrpB: fluorination plot at TrpB in α6β2‡. An outline of the steps:
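Rat α6β2‡ with UAG at TrpB, 10:1 α6:β2 mRNA, coinjected with photodeprotected fluoro-Trp–tRNA (25 ng mRNA per cell) into stage V–VI Xenopus oocytes; 24–48 h at 18 °C in ND96 pH 7.5. TEVC at −60 mV, 15 s agonist pulses in Ca2+-free ND96. EC50 from Hill fits of normalized averaged data. Log fold-shift in EC50 plotted against calculated cation–fluoro-Trp binding energy.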

Assay [11] has as its target α6β2‡ nAChR, TrpB (α6:W149) = 5,6,7-F3Trp (Rattus norvegicus, UniProt P12390+P43143, L273S/L280S/L348M/R364A/R365A/R367A/W179X). The experiment in a line: TEVC dose-response, nonsense suppression, F3Trp at TrpB. Format: cell-based.
Assay [12] addresses α6β2‡ nAChR, TrpB (α6:W149) = 5-Me-Trp (Rattus norvegicus, UniProt P12390+P43143, L273S/L280S/L348M/R364A/R365A/R367A/W179X). Kind of assay: TEVC dose-response, nonsense suppression, MeTrp at TrpB. Type of assay: cell-based.
Assay [13] addresses α6β2‡ nAChR, TrpB (α6:W149) = 4-F1Trp (Rattus norvegicus, UniProt P12390+P43143, L273S/L280S/L348M/R364A/R365A/R367A/W179X). The experiment in a line: TEVC dose-response, nonsense suppression, 4-F1Trp at TrpB. Type of assay: cell-based. The note with it: TrpB = 4-F1Trp; 10:1 α6β2‡.
Assay [14] addresses α6β2‡ nAChR (Rattus norvegicus, UniProt P12390+P43143, L273S/L280S/L348M/R364A/R365A/R367A). Type of assay: cell-based.
[15] abbreviates: agonist panel, α6-biased population, Hill coefficient.
Setting [16] is: agonist panel, α6-biased population, range of maximum currents.
Where [17] appears, read: agonist panel, α6-biased population, holding potential −60 mV.
[18] abbreviates: Table 4, fold-shift in EC50 relative to Trp.

Chain of α6β2‡ nAChR (P43143 31-493 L280S): as the sequence (P43143 31-493 L280S) above
Chain of α6β2‡ nAChR (P12390 25-500 L273S/L348M/R364A/R365A/R367A): as the sequence (P12390 25-500 L273S/L348M/R364A/R365A/R367A) above
Chain of TrpB (α6:W149) in α6β2‡ nAChR (P43143 31-493 L280S): as the sequence (P43143 31-493 L280S) above
Chain of TrpB (α6:W149) in α6β2‡ nAChR (P12390 25-500 L273S/L348M/R364A/R365A/R367A): as the sequence (P12390 25-500 L273S/L348M/R364A/R365A/R367A) above
Chain of α6L9′Sβ2L9′SLFM/AAQA (α6β2‡) nAChR (P43143 31-493 L280S): as the sequence (P43143 31-493 L280S) above
Chain of α6L9′Sβ2L9′SLFM/AAQA (α6β2‡) nAChR (P12390 25-500 L273S/L348M/R364A/R365A/R367A): as the sequence (P12390 25-500 L273S/L348M/R364A/R365A/R367A) above

As for `CC(=O)OCC[N+](C)(C)C` [ACh, Acetylcholine chloride], the Imax was 0.18–4.28 uA in [1]; 0.28–14.9 uA in [3] (10:1 α6β2‡); 0.28–14.9 µA in assay [4] (setting [16]); 4.42–14.2 in [4] (α6:β2 mRNA ratio 1:1, range of maximum currents); 3.06–31.7 in assay [4] (α6:β2 mRNA ratio 1:2, range of maximum currents); 0.70–8.21 in [4] (α6:β2 mRNA ratio 1:5, range of maximum currents). Moreover, the Imax was 1.01–4.67 in assay [4] (α6:β2 mRNA ratio 1:10, range of maximum currents); 1.01–10.9 in assay [4] (α6:β2 mRNA ratio 1:20, range of maximum currents); 0.94–79.5 in assay [4] (α6:β2 mRNA ratio 2:1, range of maximum currents); 0.70–79.9 in [4] (α6:β2 mRNA ratio 5:1, range of maximum currents); 4.85–70.7 in assay [4] (α6:β2 mRNA ratio 10:1, range of maximum currents); 0.25–1.44 in [4] (α6:β2 mRNA ratio 20:1, range of maximum currents). Besides, the Imax in [4] (α6:β2 mRNA ratio 50:1, range of maximum currents) was 8.25–57.3; in [5] (10:1 α6β2‡), 0.76–9.33 uA; in assay [8] (10:1 α6β2‡), 0.22–15.1 uA; in assay [9], 0.31–13.3 uA; in assay [11] (10:1 α6β2‡) it was 0.09–1.94 uA; in assay [12] (10:1 α6β2‡), 0.19–19.4 uA. The Imax in assay [13] was 0.71–6.92 uA. The nH is given as 1.30 ± 0.04 in [1]; 1.37 ± 0.03 in [2] (TrpB = 5-F1Trp, 10:1 α6β2‡); 1.36 ± 0.03 in assay [3] (10:1 α6β2‡); 1.36 ± 0.03 in [4] (setting [15]); 1.15 ± 0.06 in assay [4] (α6:β2 mRNA ratio 1:1, Hill coefficient); 1.23 ± 0.05 in [4] (α6:β2 mRNA ratio 1:2, Hill coefficient). For the same compound, the nH is recorded as 0.95 ± 0.04 in [4] (α6:β2 mRNA ratio 1:5, Hill coefficient); 0.83 ± 0.02 in assay [4] (α6:β2 mRNA ratio 1:10, Hill coefficient); 0.86 ± 0.03 in assay [4] (α6:β2 mRNA ratio 1:20, Hill coefficient); 1.14 ± 0.03 in assay [4] (α6:β2 mRNA ratio 2:1, Hill coefficient); 1.17 ± 0.04 in assay [4] (α6:β2 mRNA ratio 5:1, Hill coefficient); 1.17 ± 0.04 in [4] (α6:β2 mRNA ratio 10:1, Hill coefficient). Also, the nH in assay [4] (α6:β2 mRNA ratio 20:1, Hill coefficient) was found to be 1.64 ± 0.05; in [4] (α6:β2 mRNA ratio 50:1, Hill coefficient) it was 1.17 ± 0.03; in assay [5] (10:1 α6β2‡), 1.43 ± 0.02; in [8] (10:1 α6β2‡) it was 1.32 ± 0.04; in assay [11] (10:1 α6β2‡), 1.04 ± 0.03; in assay [12] (10:1 α6β2‡) it was 1.18 ± 0.02. In addition, in assay [4] (α6L9′Sβ2L9′SLFM/AAQA in oocytes), the “currents in response to acetylcholine” value is recorded as “greater than 1 µA”. In addition, the cation-π interaction result in assay [6] is recorded as “does”. Besides, in [7], the “cation-π interaction to TrpB” value is “strong cation-π interaction”. Also, in assay [10] (10:1 α6β2‡, trend excludes 5-CNTrp and 4-F1Trp), the “slope of linear trend of fluorination plot” value was −0.10. Besides, in [10], the “cation-π interaction with the indole side chain of TrpB” value is “strong cation-π interaction”.

What is called EC50 is the midpoint of the concentration-response curve. High values mean a need for much substance, low ones an effect from little substance. In assay [4] (setting [17]), `C[N+](C)(C)CCOC(N)=O.[Cl-]` [CCh, carbamylcholine chloride] yielded an EC50 of 1360 ± 50 nM. Besides, the nH in [4] (setting [15]) came out at 1.12 ± 0.04. The Imax in [4] (setting [16]) is recorded as 3.63–52.5 µA.

On to `Clc1ccc(C2CC3CCC2N3)cn1` (racemic) [Epi, (±)-epibatidine], for which, in assay [4] (setting [15]), the nH is 1.9 ± 0.2. Besides, the Imax in [4] (setting [16]) is listed as 0.47–2.81 µA.

For the compound `O=c1cccc2n1C[C@@H]1CNC[C@H]2C1` [Cyt, cytisine], the Eff in assay [14] was 0.28 ± 0.01. In addition, in assay [4], the Imax is listed as 0.57–31.9 µA, the nH was found to be 1.31 ± 0.05 and the “potency (EC50) relative to ACh” value is on record as “slightly more potent”. In assay [4] (EC50), this compound displayed an EC50 of 27 ± 1 nM.

`C1=C(/c2cncnc2)CCCNCC/1` [TC299]: the EC50 is 220 ± 10 nM in assay [2] (Table 4, TrpB = F1Trp); 93 ± 4 nM in assay [3] (Table 4); 71 ± 3 nM in assay [4] (setting [17]); 138 ± 6 nM in [5] (Table 4); 250 ± 8 nM in assay [8] (Table 4); 630 ± 30 nM in assay [11] (Table 4). The same compound gave an EC50 in assay [12] (Table 4) of 73 ± 4 nM. Moreover, the Imax in [2] (Table 4, TrpB = F1Trp) is reported as 0.27–3.49 µA; in assay [3] (Table 4), 0.33–3.78 µA; in assay [4] (setting [16]), 1.73–21.9 µA; in assay [5] (Table 4), 0.06–1.87 µA; in assay [8] (Table 4) it was 0.1–7.71 µA; in [11] (Table 4), 0.05–0.28 µA. Moreover, the Imax in [12] (Table 4) is listed as 0.15–2.35 µA. Moreover, the nH is 1.01 ± 0.04 in assay [2] (Table 4, TrpB = F1Trp); 1.09 ± 0.04 in [3] (Table 4); 0.99 ± 0.04 in assay [4] (setting [15]); 0.98 ± 0.04 in [5] (Table 4); 1.01 ± 0.03 in assay [8] (Table 4); 0.90 ± 0.03 in assay [11] (Table 4). In assay [12] (Table 4), this compound had a nH of 0.92 ± 0.03. In addition, the Fold in [2] (Table 4, fold-shift in EC50 relative to Trp, TrpB = F1Trp) amounted to 2.37; in [3] (setting [18]), 1; in assay [5] (setting [18]), 1.48; in assay [8] (setting [18]), 2.69; in assay [11] (setting [18]), 6.77; in assay [12] (setting [18]), 0.78.

In turn, `c1cnc2cc3c(cc2n1)[C@@H]1CNC[C@H]3C1` [Var, varenicline] displayed an EC50 in assay [4] (EC50, agonist panel, α6-biased population, holding potential −60 mV) of 31 ± 3 nM. Besides, the “potency (EC50) relative to ACh” value in assay [4] (agonist panel at α6β2‡, in words) is reported as “slightly more potent”. In addition, the nH in [4] (setting [15]) is listed as 1.08 ± 0.08. Besides, in assay [4] (setting [16]), the Imax is listed as 0.51–12.1 µA.

Turning to `C[N+](C)(C)CCO` [Ch, choline chloride], the Eff in assay [14] worked out at 0.33 ± 0.02. Further, in assay [4], the Imax is on record as 2.08–15.4 µA and the nH is reported as 1.32 ± 0.05. This compound gave a concentration giving a half-maximal response (EC50) in assay [4] (EC50) of 159000 ± 7000 nM.

The compound `CN1CCC[C@H]1c1cccnc1` [Nic, (−)-nicotine tartrate] returned an Eff in [14] of 0.49 ± 0.03. Besides, the Imax in [2] (Table 4, TrpB = F1Trp) was 0.07–2.06 µA; in [3] (Table 4) it was 0.09–5.8 µA; in [4], 9.48–54.4 µA; in assay [5] (Table 4), 0.32–2.13 µA; in assay [8] (Table 4) it was 0.08–5.65 µA; in assay [11] (Table 4), 0.05–1.05 µA. Besides, the Imax in [12] (Table 4) is 0.31–3.95 µA. The nH in assay [2] (Table 4, TrpB = F1Trp) was determined as 1.39 ± 0.06; in [3] (Table 4), 1.43 ± 0.06; in assay [4] it was 1.38 ± 0.05; in assay [5] (Table 4) it was 1.30 ± 0.06; in assay [8] (Table 4) it was 1.42 ± 0.04; in assay [11] (Table 4), 1.28 ± 0.03. This compound also showed a nH in assay [12] (Table 4) of 1.36 ± 0.05. For the same compound, the “cation-π interaction to TrpB” value in assay [7] was “strong cation-π interaction”. In addition, the “cation-π interaction with the indole side chain of TrpB” value in assay [10] is on record as “do not make cation-π interactions”.
